Results reported in article PMC12217772 (Nature Communications, 2025).
Several values for one entry are separate records, joined by “and”; a condition that tells them apart may be missing. Equal values may be shown once.

Key:
[1] = target: CP-AMPARs (Rattus norvegicus, UniProt P19491); test: Whole-cell recordings, other NMDAR channel blockers on CP-AMPARs; assay type: cell-based; conditions: for Inhibitory effect on CP-AMPARs at hundreds of micromolar concentrations: hundreds of micromolar (10 and 100 µM shown in Fig. S1), 10 mM glutamate
[2] = target: GluA2(Q) (Rattus norvegicus, UniProt P19491); test: Whole-cell patch-clamp, glutamate-induced currents, GluA2; assay type: cell-based; conditions: 500 µM memantine, 10 mM glutamate, no auxiliary subunit, no CTZ
Outline: (§1)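 HEK-293T cells were transfected with GluA2(Q), GluA2(Q)/γ2 or GluA2(Q)/γ8 plus GFP, replated in NBQX medium, and recorded 24–48 h later. Whole-cell clamp at −60 mV, room temperature; CsF/CsCl/EGTA internal and NaCl/KCl/CaCl2/HEPES external, both pH 7.4. […] IC50 came from a Hill fit of steady-state inhibition; ≥3 recordings from ≥3 days.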

[3] = target: GluA2(Q)/γ2 (UniProt P19491+Q9Y698, E306D/I257V/N307S/S313A); test: as above; assay type: cell-based, rat; conditions: 10 mM glutamate
Outline: as §1

[4] = target: GluA2(Q)/γ8 (UniProt P19491+Q8WXS5); test: as above; assay type: cell-based, rat; conditions: 500 µM memantine, 10 mM glutamate
Outline: as §1

[5] = target: GluA2(Q) in the presence of CTZ (Rattus norvegicus, UniProt P19491); test: Whole-cell patch-clamp, GluA2; assay type: cell-based; conditions: 500 µM memantine, 100 μM CTZ, 10 mM glutamate
[6] = target: GluA2(R)/γ2 (Rattus norvegicus, UniProt P19491, Q607R); test: Whole-cell patch-clamp, glutamate-induced currents, CI-AMPAR GluA2; assay type: cell-based; conditions: 10 mM glutamate
[7] = target: GluA1/γ2 (Homo sapiens, UniProt P42261); test: Whole-cell patch-clamp, glutamate-induced currents, GluA1/γ2; assay type: cell-based
Outline: (§2)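 HEK-293T cells at 40–50% confluency were lipofectamine-transfected with GluA1, or GluA1 plus GluA2(R), co-transfected with γ2 or γ8 and GFP. Cells were replated after 4–6 h in NBQX-containing medium and recorded 24–48 h post-transfection. […] IC50 came from a Hill fit of steady-state current inhibition versus concentration; ≥3 recordings over ≥3 days.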

[8] = target: GluA1/γ8 (Homo sapiens, UniProt P42261); test: Whole-cell patch-clamp, glutamate-induced currents, GluA1/γ8; assay type: cell-based
Outline: as §2

[9] = target: GluA1-GluA2(R)/γ2 (UniProt P19491+P42261, Q607R); test: Whole-cell patch-clamp, co-expression of GluA1 and GluA2; assay type: cell-based
Outline: as §2

[10] = target: GluA2(Q) subunit of GluA2-γ2EM (rat) (UniProt P19491); test: cryo-EM structure

Chain of GluA1/γ8 (P42261 19-906, species assumed): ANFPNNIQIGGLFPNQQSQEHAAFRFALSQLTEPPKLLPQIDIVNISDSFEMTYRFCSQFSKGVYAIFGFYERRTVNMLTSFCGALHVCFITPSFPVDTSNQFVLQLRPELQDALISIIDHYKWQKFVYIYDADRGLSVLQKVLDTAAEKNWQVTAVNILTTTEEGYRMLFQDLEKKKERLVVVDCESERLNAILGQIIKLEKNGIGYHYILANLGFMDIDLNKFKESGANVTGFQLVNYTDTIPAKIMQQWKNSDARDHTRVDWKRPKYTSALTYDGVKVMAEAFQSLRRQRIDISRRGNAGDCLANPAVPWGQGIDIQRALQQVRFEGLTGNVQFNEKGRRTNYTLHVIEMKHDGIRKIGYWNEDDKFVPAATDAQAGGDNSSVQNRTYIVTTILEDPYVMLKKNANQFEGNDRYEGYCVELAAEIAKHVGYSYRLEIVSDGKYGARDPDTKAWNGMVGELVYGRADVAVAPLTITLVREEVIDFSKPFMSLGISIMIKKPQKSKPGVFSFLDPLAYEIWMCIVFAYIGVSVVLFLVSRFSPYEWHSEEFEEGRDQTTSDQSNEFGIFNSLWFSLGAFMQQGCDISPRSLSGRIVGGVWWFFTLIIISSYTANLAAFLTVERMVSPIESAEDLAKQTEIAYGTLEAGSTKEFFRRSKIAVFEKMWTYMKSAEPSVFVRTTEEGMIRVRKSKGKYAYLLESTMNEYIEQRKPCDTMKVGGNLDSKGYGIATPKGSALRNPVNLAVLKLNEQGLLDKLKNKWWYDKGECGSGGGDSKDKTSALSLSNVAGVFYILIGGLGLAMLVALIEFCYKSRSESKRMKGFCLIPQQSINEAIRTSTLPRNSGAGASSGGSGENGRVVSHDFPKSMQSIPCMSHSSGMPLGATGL
Chain of GluA1/γ8 (Q8WXS5 whole entry partner, species assumed): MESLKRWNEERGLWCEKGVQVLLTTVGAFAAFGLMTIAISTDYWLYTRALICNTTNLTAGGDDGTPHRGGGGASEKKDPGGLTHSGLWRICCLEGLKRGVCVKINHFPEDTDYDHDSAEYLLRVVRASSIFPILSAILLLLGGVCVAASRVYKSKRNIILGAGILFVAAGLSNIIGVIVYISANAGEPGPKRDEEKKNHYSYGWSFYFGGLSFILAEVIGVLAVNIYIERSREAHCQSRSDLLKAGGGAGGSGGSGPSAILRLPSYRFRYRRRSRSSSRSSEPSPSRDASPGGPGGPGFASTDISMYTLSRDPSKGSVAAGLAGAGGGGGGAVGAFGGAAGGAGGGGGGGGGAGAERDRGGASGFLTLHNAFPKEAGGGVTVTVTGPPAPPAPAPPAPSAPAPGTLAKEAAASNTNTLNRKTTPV
Chain of GluA1/γ2 (P42261 19-906, species assumed): as the sequence (P42261 19-906, species assumed) above
Chain of GluA1/γ2 (Q9Y698 whole entry partner, species assumed): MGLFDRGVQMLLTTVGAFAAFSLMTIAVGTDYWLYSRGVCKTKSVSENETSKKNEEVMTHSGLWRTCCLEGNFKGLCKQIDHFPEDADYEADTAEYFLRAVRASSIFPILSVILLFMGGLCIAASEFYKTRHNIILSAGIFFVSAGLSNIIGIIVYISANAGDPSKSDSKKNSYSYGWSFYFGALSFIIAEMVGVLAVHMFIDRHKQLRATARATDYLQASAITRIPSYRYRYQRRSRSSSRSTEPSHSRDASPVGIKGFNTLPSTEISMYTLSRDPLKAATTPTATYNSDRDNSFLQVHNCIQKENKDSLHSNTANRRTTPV

## C[C@]12N[C@H](Cc3ccccc31)c1ccccc12 [MK801]
[1]
  Inhibition of CP-AMPARs in the concentration range where they inhibit NMDARs: do not show significant inhibition
  Inhibitory effect on CP-AMPARs at hundreds of micromolar concentrations: minimal inhibitory effect

## CNC1(c2ccccc2Cl)CCCCC1=O (stereo not drawn) [ketamine]
[1]
  Inhibition of CP-AMPARs in the concentration range where they inhibit NMDARs: do not show significant inhibition
  Inhibitory effect on CP-AMPARs at hundreds of micromolar concentrations: minimal inhibitory effect

## CC12CC3CC(C)(C1)CC(N)(C3)C2 [memantine, Memantine]
[2]
  Inhibition of whole-cell currents of GluA2(Q) in isolation: did not show any significant inhibition
[3]; 500 µM memantine
  Effect on peak and steady-state currents of GluA2(Q)/γ2: inhibited
[3]; IC50 for memantine inhibition of GluA2(Q)/γ2, HEK-293 cells, steady-state current, −60 mV
  IC50: 49.3 µM and 49 µM
[4]
  Effect on peak and steady-state currents of GluA2(Q)/γ8: inhibited
[5]
  Effect on steady-state currents of GluA2(Q) with CTZ: showed inhibition of the steady-state currents
[6]; 500 µM memantine
  Inhibitory effect on GluA2(R)/γ2 at 500 µM: only a minor inhibitory effect
[6]; saturating concentrations of memantine
  Inhibition of GluA2(R)/γ2 currents at saturating concentrations: only partial inhibition
[7]
  IC50: 15 ± 2 µM
[8]
  IC50: 10 ± 2 µM
[9]
  IC50: 697 ± 149 µM

## GluA2(Q) subunit of GluA2-γ2EM (from UniProt P19491-2 22-883) (receptor)
[10]
  stoichiometry N: 4
